Substrate in data set [1]: CCCCCCCCCCCCC/C=C/[C@@H](O)[C@H](CO)NC(=O)CCCCCCCCCCCNc1ccc([N+](=O)[O-])c2nonc12
In words: Activity of mouse neutral ceramidase after 30 mins by TLC-based fluorescence imaging.

Substrate in data set [2]: CCCCCCCCCCCCCCCC(=O)N[C@@H](CO)[C@H](O)/C=C/CCCCCCCCCOc1ccc2c(=O)cc3oc4cc(N(CC)CC)ccc4nc-3c2c1
In words: (§1) Activity of human recombinant neutral ceramidase after 60 mins by Lineweaver-Burk plot analysis. The gist of the method: (§2)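 Human recombinant nCDase held at 20 ng/mL in 200 mM sodium acetate pH 7.0 with 200 mM NaCl and 0.1% Triton X-100. Substrate varied from 5 to 150 or 5 to 180 µM, DMSO <5%. Incubated 60 min at 37 °C, chloroform/methanol quench, TLC with fluorescence imaging. Kinetic constants from Lineweaver-Burk plots, mean ± SD of triplicate experiments.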

Substrate in data set [3]: CCCCCCCCCCCCC/C=C/[C@@H](O)[C@H](CO)NC(=O)CCCCCCCCCCCOc1ccc2c(=O)cc3oc4cc(N(CC)CC)ccc4nc-3c2c1
The data set is described as §1. The gist of the method: as §2

Substrate in data set [4]: CCCCCCCCCCCCCCCC(=O)N[C@@H](CO)[C@H](O)/C=C/CCCCCCCCCNc1ccc([N+](=O)[O-])c2nonc12
Described as §1. The gist of the method:
as §2

Substrate in data set [5]: CCCCCCCCCCCCC/C=C/[C@@H](O)[C@H](CO)NC(=O)CCCCCCCCCCCNc1ccc([N+](=O)[O-])c2nonc12
The description is as §1. A digest of the protocol: as §2

Substrate in data set [6]: CCCCCCCCCCCCCCCC(=O)N[C@@H](CO)[C@H](O)/C=C/CCCCCCCCCOc1ccc2c(=O)cc3oc4cc(N(CC)CC)ccc4nc-3c2c1
In words: (§3) Activity of human recombinant neutral ceramidase assessed per ng of protein after 60 mins by Lineweaver-Burk plot analysis. A digest of the protocol:
as §2

Substrate in data set [7]: CCCCCCCCCCCCC/C=C/[C@@H](O)[C@H](CO)NC(=O)CCCCCCCCCCCOc1ccc2c(=O)cc3oc4cc(N(CC)CC)ccc4nc-3c2c1
The description is as §3. The gist of the method: as §2

Substrate in data set [8]: CCCCCCCCCCCCCCCC(=O)N[C@@H](CO)[C@H](O)/C=C/CCCCCCCCCNc1ccc([N+](=O)[O-])c2nonc12
The data set is described as §3. The gist of the method:
as §2

Substrate in data set [9]: CCCCCCCCCCCCC/C=C/[C@@H](O)[C@H](CO)NC(=O)CCCCCCCCCCCNc1ccc([N+](=O)[O-])c2nonc12
Described as §3. A digest of the protocol:
as §2

Substrate in data set [10]: CCCCCCCCCCCCCCCC(=O)N[C@@H](CO)[C@H](O)/C=C/CCCCCCCCCOc1ccc2c(=O)cc3oc4cc(N(CC)CC)ccc4nc-3c2c1
In words: (§4) Activity of human recombinant acid ceramidase expressed in baculovirus infected Sf9 cells after 150 mins by Lineweaver-Burk plot analysis. The gist of the method:
(§5)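 Recombinant human aCDase expressed in insect cells, at a fixed enzyme level, in 200 mM sodium acetate pH 4.5 with 200 mM NaCl and 0.1% Triton X-100. Substrate varied from 5 to 150 µM or 5 to 180 µM, added from DMSO stocks (DMSO <5% v/v), 37 °C for 150 min. Chloroform/methanol extraction, TLC, fluorescence imaging of cleaved and uncleaved spots. KM, Vmax and kcat taken from Lineweaver-Burk plots, mean ± SD of three independent experiments.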

Substrate in data set [11]: CCCCCCCCCCCCC/C=C/[C@@H](O)[C@H](CO)NC(=O)CCCCCCCCCCCOc1ccc2c(=O)cc3oc4cc(N(CC)CC)ccc4nc-3c2c1
Described as §4. A digest of the protocol: as §5

Substrate in data set [12]: CCCCCCCCCCCCCCCC(=O)N[C@@H](CO)[C@H](O)/C=C/CCCCCCCCCNc1ccc([N+](=O)[O-])c2nonc12
The data set is described as §4. A digest of the protocol: as §5

Substrate in data set [13]: CCCCCCCCCCCCC/C=C/[C@@H](O)[C@H](CO)NC(=O)CCCCCCCCCCCNc1ccc([N+](=O)[O-])c2nonc12
Described as §4. A digest of the protocol:
as §5

Substrate in data set [14]: CCCCCCCCCCCCCCCC(=O)N[C@@H](CO)[C@H](O)/C=C/CCCCCCCCCOc1ccc2c(=O)cc3oc4cc(N(CC)CC)ccc4nc-3c2c1
Description: (§6) Activity of human recombinant acid ceramidase expressed in baculovirus infected Sf9 cells assessed per ug of protein after 150 mins by Lineweaver-Burk plot analysis. A digest of the protocol:
as §5

Substrate in data set [15]: CCCCCCCCCCCCC/C=C/[C@@H](O)[C@H](CO)NC(=O)CCCCCCCCCCCOc1ccc2c(=O)cc3oc4cc(N(CC)CC)ccc4nc-3c2c1
The data set is described as §6. The gist of the method:
as §5

Substrate in data set [16]: CCCCCCCCCCCCCCCC(=O)N[C@@H](CO)[C@H](O)/C=C/CCCCCCCCCNc1ccc([N+](=O)[O-])c2nonc12
The description is as §6. A digest of the protocol: as §5

Substrate in data set [17]: CCCCCCCCCCCCC/C=C/[C@@H](O)[C@H](CO)NC(=O)CCCCCCCCCCCNc1ccc([N+](=O)[O-])c2nonc12
Described as §6. A digest of the protocol: as §5

What is called Km is the concentration of substrate that gives half-maximal velocity. A word on the Vmax: it is the rate approached at saturating substrate.

B1: Neutral ceramidase (Mus musculus), Q9JHE3 (protein)
chain: MAKRTFSTLEAFLIFLLVIMTVITVALLTLLFVTSGTIENHKDSGNHWFSTTLGSTTTQPPPITQTPNFPSFRNFSGYYIGVGRADCTGQVSDINLMGYGKNGQNARGLLTRLFSRAFILADPDGSNRMAFVSVELCMISQRLRLEVLKRLESKYGSLYRRDNVILSAIHTHSGPAGFFQYTLYILASEGFSNRTFQYIVSGIMKSIDIAHTNLKPGKIFINKGNVANVQINRSPSSYLLNPQSERARYSSNTDKEMLVLKLVDLNGEDLGLISWFAIHPVSMNNSNHFVNSDNMGYAAYLFEQEKNKGYLPGQGPFVAGFASSNLGDVSPNILGPHCVNTGESCDNDKSTCPNGGPSMCMASGPGQDMFESTHIIGRIIYQKAKELYASASQEVTGPVLAAHQWVNMTDVSVQLNATHTVKTCKPALGYSFAAGTIDGVSGLNITQGTTEGDPFWDTLRDQLLGKPSEEIVECQKPKPILLHSGELTIPHPWQPDIVDVQIVTVGSLAIAAIPGELTTMSGRRFREAIKKEFALYGMKDMTVVIAGLSNVYTHYITTYEEYQAQRYEAASTIYGPHTLSAYIQLFRDLAKAIATDTVANMSSGPEPPFFKNLIASLIPNIADRAPIGKHFGDVLQPAKPEYRVGEVVEVIFVGANPKNSAENQTHQTFLTVEKYEDSVADWQIMYNDASWETRFYWHKGILGLSNATIYWHIPDTAYPGIYRIRYFGHNRKQELLKPAVILAFEGISSPFEVVTT
As to B1, in [1], the Km was found to be 22.3 µM and the Vmax worked out at 4.7 pmol/min.

B2: Neutral ceramidase (Homo sapiens), Q9NR71 (protein)
chain: MAKRTFSNLETFLIFLLVMMSAITVALLSLLFITSGTIENHKDLGGHFFSTTQSPPATQGSTAAQRSTATQHSTATQSSTATQTSPVPLTPESPLFQNFSGYHIGVGRADCTGQVADINLMGYGKSGQNAQGILTRLYSRAFIMAEPDGSNRTVFVSIDIGMVSQRLRLEVLNRLQSKYGSLYRRDNVILSGTHTHSGPAGYFQYTVFVIASEGFSNQTFQHMVTGILKSIDIAHTNMKPGKIFINKGNVDGVQINRSPYSYLQNPQSERARYSSNTDKEMIVLKMVDLNGDDLGLISWFAIHPVSMNNSNHLVNSDNVGYASYLLEQEKNKGYLPGQGPFVAAFASSNLGDVSPNILGPRCINTGESCDNANSTCPIGGPSMCIAKGPGQDMFDSTQIIGRAMYQRAKELYASASQEVTGPLASAHQWVDMTDVTVWLNSTHASKTCKPALGYSFAAGTIDGVGGLNFTQGKTEGDPFWDTIRDQILGKPSEEIKECHKPKPILLHTGELSKPHPWHPDIVDVQIITLGSLAITAIPGEFTTMSGRRLREAVQAEFASHGMQNMTVVISGLCNVYTHYITTYEEYQAQRYEAASTIYGPHTLSAYIQLFRNLAKAIATDTVANLSRGPEPPFFKQLIVPLIPSIVDRAPKGRTFGDVLQPAKPEYRVGEVAEVIFVGANPKNSVQNQTHQTFLTVEKYEATSTSWQIVCNDASWETRFYWHKGLLGLSNATVEWHIPDTAQPGIYRIRYFGHNRKQDILKPAVILSFEGTSPAFEVVTI
For the protein B2, the Km in [2] worked out at 36.4 µM; in data set [3] it was 85.3 µM; in data set [4] it was 193 µM; in [5] it was 190 µM. Moreover, the Vmax in data set [2] was 5.3 pmol/min; in data set [3] it was 10 pmol/min; in data set [4], 31.8 pmol/min; in data set [5], 62.4 pmol/min. For the same protein, the specific activity in data set [6] amounted to 0.26 pmol/min/ng; in [7], 0.5 pmol/min/ng; in data set [8], 1.6 pmol/min/ng; in data set [9], 3.1 pmol/min/ng.

B3: Acid ceramidase (Homo sapiens), Q13510 (protein)
chain: MPGRSCVALVLLAAAVSCAVAQHAPPWTEDCRKSTYPPSGPTYRGAVPWYTINLDLPPYKRWHELMLDKAPVLKVIVNSLKNMINTFVPSGKIMQVVDEKLPGLLGNFPGPFEEEMKGIAAVTDIPLGEIISFNIFYELFTICTSIVAEDKKGHLIHGRNMDFGVFLGWNINNDTWVITEQLKPLTVNLDFQRNNKTVFKASSFAGYVGMLTGFKPGLFSLTLNERFSINGGYLGILEWILGKKDVMWIGFLTRTVLENSTSYEEAKNLLTKTKILAPAYFILGGNQSGEGCVITRDRKESLDVYELDAKQGRWYVVQTNYDRWKHPFFLDDRRTPAKMCLNRTSQENISFETMYDVLSTKPVLNKLTVYTTLIDVTKGQFETYLRDCPDPCIGW
Take B3: the Michaelis constant (Km) in data set [10] is 81.8 µM; in data set [11] it was 110 µM; in data set [12], 204 µM; in data set [13], 86.9 µM. Besides, the Vmax was 3.9 pmol/min in data set [10], 7.2 pmol/min in data set [11], 12.2 pmol/min in [12] and 4.4 pmol/min in data set [13]. Also, the specific activity is 0.078 pmol/min/µg in data set [14], 0.143 pmol/min/µg in [15], 0.244 pmol/min/µg in data set [16] and 0.0882 pmol/min/µg in [17].

Source of the values: ChEMBL document CHEMBL2146367, “Novel fluorescent ceramide derivatives for probing ceramidase substrate specificity” (Bioorg Med Chem, 2012).
